This passage reports Plasma GH release and Potency results from ChEMBL document CHEMBL1123585, “Differential effects of N-terminal modifications on the biological potencies of growth hormone releasing factor analogues with varying chain lengths” (1987).

The subject of test [1] is Rattus norvegicus. Briefly: Effect on growth hormone release(GRF) was determined in nembutal-anesthetized rat, at dose of 200 ug/100 g body weight. It counts as functional, organism-based. In outline:
(§1)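 Male Charles River rats (175-275 g), anesthetized with sodium pentobarbital 6 mg/100 g body weight. Six to nine per group. Peptide or saline given subcutaneously in 0.5 mL, 30 min after anesthetic. Jugular vein blood taken 15 min post-injection. Plasma GH measured by radioimmunoassay and reported as ng/mL, mean ± SEM.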

In test [2] the test system is Rattus norvegicus. As to the kind of experiment: Effect on growth hormone release(GRF) was determined in nembutal-anesthetized rat, at dose of 80 ug/100 g body weight. In kind it is functional, organism-based. An outline of the steps: as §1
The target of test [3] is T1, Growth hormone-releasing hormone receptor (Rattus norvegicus) (UniProt Q02644).
T1 sequence (whole entry): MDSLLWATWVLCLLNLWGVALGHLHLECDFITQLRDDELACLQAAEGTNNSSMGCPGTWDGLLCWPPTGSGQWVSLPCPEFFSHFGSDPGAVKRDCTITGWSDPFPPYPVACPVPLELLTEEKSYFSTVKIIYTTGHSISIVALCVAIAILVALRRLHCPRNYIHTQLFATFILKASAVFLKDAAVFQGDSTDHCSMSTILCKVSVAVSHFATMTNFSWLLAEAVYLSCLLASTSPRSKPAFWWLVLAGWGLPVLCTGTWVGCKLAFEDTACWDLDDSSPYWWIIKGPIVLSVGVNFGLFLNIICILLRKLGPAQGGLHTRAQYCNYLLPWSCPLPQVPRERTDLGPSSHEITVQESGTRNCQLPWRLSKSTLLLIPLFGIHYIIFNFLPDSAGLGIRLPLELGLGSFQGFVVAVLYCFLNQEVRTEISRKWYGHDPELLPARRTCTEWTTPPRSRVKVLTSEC
As to the kind of experiment: In vitro rat pituitary cell growth hormone response was obtained. Conditions: Pituitary gland cell. It counts as functional, cell-based.

The target of test [4] is T1, Growth hormone-releasing hormone receptor (Rattus norvegicus). Briefly: Tested for the potency of growth hormone (GRF) on subcutaneous administration in anesthetized male Charles River rats. It counts as functional, organism-based. An outline of the steps:
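Pentobarbital-anesthetized male rats (175-275 g), six to nine per group, received two subcutaneous doses of analogue or of reference GRF(1-29)NH2, in 0.5 mL, 30 min after anesthesia. Plasma GH measured by RIA 15 min later. Potency with 95% confidence limits calculated from a four-point assay design by the Pugsley method.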

Test [5] has the same target. As to the kind of experiment: Effect on growth hormone release(GRF) was determined in nembutal-anesthetized rat, at dose of 10 ug/100 g body weight. In kind it is functional. An outline of the steps:
as §1

The subject of test [6] is Rattus norvegicus. As to the kind of experiment: Effect on growth hormone release(GRF) was determined in nembutal-anesthetized rat, at dose of 4 ug/100 g body weight. In kind it is functional, organism-based. In outline:
as §1

Take `CC[C@H](C)[C@H](NC(=O)[C@H](C)NC(=O)[C@H](CC(=O)O)NC(=O)[C@@H](C)NC(=O)[C@@H](N)Cc1ccc(O)cc1)C(=O)N[C@@H](Cc1ccccc1)C(=O)N[C@H](C(=O)N[C@@H](CC(N)=O)C(=O)N[C@@H](CO)C(=O)N[C@@H](Cc1ccc(O)cc1)C(=O)N[C@@H](CCCN=C(N)N)C(=O)N[C@@H](CCCCN)C(=O)N[C@H](C(=O)N[C@@H](CC(C)C)C(=O)NCC(=O)N[C@@H](CCC(N)=O)C(=O)N[C@@H](CC(C)C)C(=O)N[C@@H](CO)C(=O)N[C@@H](C)C(=O)N[C@@H](CCCN=C(N)N)C(=O)N[C@@H](CCCCN)C(=O)N[C@@H](CC(C)C)C(=O)N[C@@H](CC(C)C)C(=O)N[C@@H](CCC(N)=O)C(=O)N[C@@H](CC(=O)O)C(=O)N[C@H](C(=O)N[C@@H](CC(C)C)C(N)=O)[C@@H](C)CC)C(C)C)[C@@H](C)O` (stereo in doubt; 4): the Plasma GH release in the test on Rattus norvegicus [1] turned out to be 1500 ng/mL; in the test on Rattus norvegicus [2], 742 ng/mL. In addition, the Potency in test [3] was determined as 0.0004%; in test [4], 7%.
For the compound `CC[C@H](C)[C@H](NC(=O)[C@H](C)NC(=O)[C@@H](CC(=O)O)NC(=O)[C@H](C)NC(=O)[C@@H](N)Cc1ccc(O)cc1)C(=O)N[C@@H](Cc1ccccc1)C(=O)N[C@H](C(=O)N[C@H](CC(N)=O)C(=O)N[C@@H](CO)C(=O)N[C@@H](Cc1ccc(O)cc1)C(=O)N[C@@H](CCCN=C(N)N)C(=O)N[C@@H](CCCCN)C(=O)N[C@H](C(=O)N[C@@H](CC(C)C)C(=O)NCC(=O)N[C@@H](CCC(N)=O)C(=O)N[C@@H](CC(C)C)C(=O)N[C@@H](CO)C(=O)N[C@@H](C)C(=O)N[C@@H](CCCN=C(N)N)C(=O)N[C@@H](CCCCN)C(=O)N[C@@H](CC(C)C)C(=O)N[C@@H](CC(C)C)C(=O)N[C@@H](CCC(N)=O)C(=O)N[C@@H](CC(=O)O)C(=O)N[C@H](C(=O)N[C@@H](CC(C)C)C(N)=O)[C@@H](C)CC)C(C)C)[C@@H](C)O`, the Plasma GH release in test [5] was 2170 ng/mL; in the test on Rattus norvegicus [6] it was 899 ng/mL. Moreover, the Potency in test [3] came to 83%; in test [4] it was 199%.
